Results reported in ChEMBL document CHEMBL3739255, “Novel Series of Dihydropyridinone P2X7 Receptor Antagonists” (J Med Chem, 2015).

Tests used:
[1] = target: C-X-C chemokine receptor type 2 (Homo sapiens) (UniProt P25025); experiment: Inhibition of human CXCR2 at 10 uM by radioligand binding assay
How it was run: (§1)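 Commercial receptor scan across a 78-target panel, with percent inhibition measured at a test concentration of 10 uM.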

[2] = target: D(2) dopamine receptor (Homo sapiens) (UniProt P14416); experiment: Inhibition of human dopamine D2S receptor at 10 uM
How it was run: (§2)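 Outsourced broad receptor-screening panel of 78 targets, each tested at a single 10 uM concentration; read-out is percent inhibition. Detailed conditions are given only in the Supporting Information.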

P2X purinoceptor 7 [3] = target: T1, P2X purinoceptor 7 (Homo sapiens, UniProt Q99572); experiment: Antagonist activity at P2X7R in human whole blood assessed as inhibition of LPS-induced IL-1beta production incubated for 30 mins followed by ATP addition for 30 mins by ELISA assay; format: tissue-based
T1 sequence (Q99572 whole entry): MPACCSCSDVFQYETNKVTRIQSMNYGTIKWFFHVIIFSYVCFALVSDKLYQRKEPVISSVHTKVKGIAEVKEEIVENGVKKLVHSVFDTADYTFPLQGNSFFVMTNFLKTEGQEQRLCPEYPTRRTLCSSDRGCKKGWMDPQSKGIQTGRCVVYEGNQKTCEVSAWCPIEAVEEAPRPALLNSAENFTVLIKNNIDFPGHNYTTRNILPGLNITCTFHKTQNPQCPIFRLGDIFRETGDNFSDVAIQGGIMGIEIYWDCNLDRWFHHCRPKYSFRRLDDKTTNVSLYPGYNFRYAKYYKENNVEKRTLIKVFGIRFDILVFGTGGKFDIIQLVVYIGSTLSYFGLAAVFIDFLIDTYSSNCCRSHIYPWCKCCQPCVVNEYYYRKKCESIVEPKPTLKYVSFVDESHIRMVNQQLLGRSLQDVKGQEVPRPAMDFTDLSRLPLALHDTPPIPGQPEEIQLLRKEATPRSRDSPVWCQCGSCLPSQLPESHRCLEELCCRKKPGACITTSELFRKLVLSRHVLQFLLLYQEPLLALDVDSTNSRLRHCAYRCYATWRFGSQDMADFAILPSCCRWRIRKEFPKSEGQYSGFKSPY

Rattus norvegicus [4] = organism: Rattus norvegicus; experiment: Inhibition of rat sodium channel site 2 at 10 uM by radioligand binding assay
How it was run: (§3)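 Single-concentration screen at 10 uM in a commercial 78-receptor panel run by CEREP; results are given as % inhibition.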

[5] = target: Somatostatin receptor (Mus musculus) (UniProt P30935+O08858+P30875+P30873+P49660); experiment: Inhibition of mouse somatostatin receptor at 10 uM by radioligand binding assay; format: protein assay; how it was run: as §2
[6] = target: Muscarinic acetylcholine receptor M2 (Homo sapiens) (UniProt P08172); experiment: Inhibition of human muscarinic M2 receptor at 10 uM; how it was run: as §2
Chain of Muscarinic acetylcholine receptor M2 (Homo sapiens) (P08172 whole entry): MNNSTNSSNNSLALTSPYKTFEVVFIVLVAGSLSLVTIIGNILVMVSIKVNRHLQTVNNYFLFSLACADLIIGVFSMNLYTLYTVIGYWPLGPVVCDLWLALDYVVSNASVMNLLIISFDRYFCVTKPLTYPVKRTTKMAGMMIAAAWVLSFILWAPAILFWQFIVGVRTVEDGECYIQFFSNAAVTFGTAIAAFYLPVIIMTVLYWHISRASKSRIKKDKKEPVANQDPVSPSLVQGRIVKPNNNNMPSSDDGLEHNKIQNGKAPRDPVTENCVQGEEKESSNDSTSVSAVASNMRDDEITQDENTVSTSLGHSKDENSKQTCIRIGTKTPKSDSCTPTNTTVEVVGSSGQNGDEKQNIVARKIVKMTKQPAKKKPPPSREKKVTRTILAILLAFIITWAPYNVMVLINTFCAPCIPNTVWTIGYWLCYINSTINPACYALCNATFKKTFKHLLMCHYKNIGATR

Rattus norvegicus [7] = organism: Rattus norvegicus; experiment: Inhibition of rat central type benzodiazepine receptor at 10 uM by radioligand binding assay; how it was run: as §3
[8] = target: Peroxisome proliferator-activated receptor gamma (Homo sapiens) (UniProt P37231); experiment: Inhibition of human PPARgamma at 10 uM; how it was run: as §2
Chain of Peroxisome proliferator-activated receptor gamma (Homo sapiens) (P37231 whole entry): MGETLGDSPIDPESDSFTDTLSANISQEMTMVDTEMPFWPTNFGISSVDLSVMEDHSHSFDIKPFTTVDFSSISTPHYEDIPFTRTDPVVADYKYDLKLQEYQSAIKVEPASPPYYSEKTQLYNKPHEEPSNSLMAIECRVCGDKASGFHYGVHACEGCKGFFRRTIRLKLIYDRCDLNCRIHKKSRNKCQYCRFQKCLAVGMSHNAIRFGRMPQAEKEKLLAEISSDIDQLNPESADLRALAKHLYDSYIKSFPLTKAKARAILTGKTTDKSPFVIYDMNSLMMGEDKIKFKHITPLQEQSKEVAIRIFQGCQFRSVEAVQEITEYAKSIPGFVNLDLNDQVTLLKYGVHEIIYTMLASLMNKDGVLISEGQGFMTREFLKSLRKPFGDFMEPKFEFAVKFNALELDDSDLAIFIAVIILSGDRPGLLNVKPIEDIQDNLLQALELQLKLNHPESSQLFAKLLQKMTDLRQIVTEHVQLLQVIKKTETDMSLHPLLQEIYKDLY

[9] = target: Sodium-dependent serotonin transporter (Homo sapiens) (UniProt P31645); experiment: Inhibition of human 5-HT transporter at 10 uM; how it was run: as §1
P2X purinoceptor 7 [10] = target: P2X purinoceptor 7 (Rattus norvegicus, UniProt Q64663); experiment: Antagonist activity at rat P2X7R expressed in BzATP-stimulated HEK293 cells incubated for 20 mins followed by BzATP stimulation measured every 1 sec for 60 secs followed by 3 sec intervals for 4 mins by FLIPR Ca2+ assay in presence of ionomycin; format: cell-based
Chain of P2X purinoceptor 7 (Rattus norvegicus, UniProt Q64663) (Q64663 whole entry): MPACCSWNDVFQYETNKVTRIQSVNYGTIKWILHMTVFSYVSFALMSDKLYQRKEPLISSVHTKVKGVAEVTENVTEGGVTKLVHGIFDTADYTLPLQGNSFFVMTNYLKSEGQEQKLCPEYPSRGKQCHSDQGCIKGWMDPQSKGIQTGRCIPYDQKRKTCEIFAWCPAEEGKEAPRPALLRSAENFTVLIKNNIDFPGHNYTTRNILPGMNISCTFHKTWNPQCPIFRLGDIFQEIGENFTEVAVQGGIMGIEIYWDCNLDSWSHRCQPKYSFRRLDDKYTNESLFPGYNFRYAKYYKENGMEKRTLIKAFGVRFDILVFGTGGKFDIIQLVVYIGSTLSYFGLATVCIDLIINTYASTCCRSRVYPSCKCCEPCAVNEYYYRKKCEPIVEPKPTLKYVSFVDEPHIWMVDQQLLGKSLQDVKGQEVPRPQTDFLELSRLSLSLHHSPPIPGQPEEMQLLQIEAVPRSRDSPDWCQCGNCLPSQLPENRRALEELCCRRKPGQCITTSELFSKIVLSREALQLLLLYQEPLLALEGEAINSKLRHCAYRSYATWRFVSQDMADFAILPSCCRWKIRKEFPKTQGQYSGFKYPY

[11] = target: Endothelin-1 receptor (Homo sapiens) (UniProt P25101); experiment: Inhibition of human ETA receptor at 10 uM by radioligand binding assay; how it was run: as §1
[12] = Drug metabolism in cynomolgus monkey urine assessed as hydrolysis of amide bond at 10 mg/kg; format: ADME, organism-based, Macaca fascicularis; conditions: in vivo
[13] = target: Adenosine receptor A1 (Homo sapiens) (UniProt P30542); experiment: Inhibition of human adenosine A1 receptor at 10 uM; how it was run: as §2
Chain of Adenosine receptor A1 (Homo sapiens) (P30542 whole entry): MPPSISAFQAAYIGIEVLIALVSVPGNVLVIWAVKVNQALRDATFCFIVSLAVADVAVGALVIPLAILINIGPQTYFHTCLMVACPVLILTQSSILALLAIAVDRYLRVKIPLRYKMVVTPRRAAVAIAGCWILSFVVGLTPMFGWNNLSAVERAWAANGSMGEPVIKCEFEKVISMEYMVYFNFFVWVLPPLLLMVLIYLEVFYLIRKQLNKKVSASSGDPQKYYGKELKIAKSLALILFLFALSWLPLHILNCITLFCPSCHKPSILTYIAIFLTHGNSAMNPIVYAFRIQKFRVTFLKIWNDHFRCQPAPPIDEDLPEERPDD

[14] = target: 5-hydroxytryptamine receptor 2A (Homo sapiens) (UniProt P28223); experiment: Inhibition of human 5-HT2A receptor at 10 uM; how it was run: as §1
Chain of 5-hydroxytryptamine receptor 2A (Homo sapiens) (P28223 whole entry): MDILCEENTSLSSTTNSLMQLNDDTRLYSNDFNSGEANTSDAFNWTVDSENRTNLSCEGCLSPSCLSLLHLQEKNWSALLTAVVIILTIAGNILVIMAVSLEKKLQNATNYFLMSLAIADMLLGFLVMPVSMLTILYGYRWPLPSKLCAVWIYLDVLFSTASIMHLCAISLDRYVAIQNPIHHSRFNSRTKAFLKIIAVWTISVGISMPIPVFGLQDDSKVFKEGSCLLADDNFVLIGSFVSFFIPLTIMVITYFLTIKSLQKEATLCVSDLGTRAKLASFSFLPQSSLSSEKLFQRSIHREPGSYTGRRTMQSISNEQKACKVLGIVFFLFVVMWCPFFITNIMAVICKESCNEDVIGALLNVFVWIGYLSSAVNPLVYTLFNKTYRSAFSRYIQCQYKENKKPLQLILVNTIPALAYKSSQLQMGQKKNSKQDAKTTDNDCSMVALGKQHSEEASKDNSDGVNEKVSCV

[15] = target: D(1B) dopamine receptor (Homo sapiens) (UniProt P21918); experiment: Inhibition of human dopamine D5 receptor at 10 uM; how it was run: as §2
[16] = target: Beta-1 adrenergic receptor (Homo sapiens) (UniProt P08588); experiment: Inhibition of human beta1-adrenoceptor at 10 uM by radioligand binding assay; how it was run: as §2
[17] = target: Adenosine receptor A2a (Homo sapiens) (UniProt P29274); experiment: Inhibition of human adenosine A2A receptor at 10 uM by radioligand binding assay; how it was run: as §2
[18] = target: 5-hydroxytryptamine receptor 3A (Homo sapiens) (UniProt P46098); experiment: Inhibition of human 5-HT3 receptor at 10 uM; how it was run: as §1
Chain of 5-hydroxytryptamine receptor 3A (Homo sapiens) (P46098 whole entry): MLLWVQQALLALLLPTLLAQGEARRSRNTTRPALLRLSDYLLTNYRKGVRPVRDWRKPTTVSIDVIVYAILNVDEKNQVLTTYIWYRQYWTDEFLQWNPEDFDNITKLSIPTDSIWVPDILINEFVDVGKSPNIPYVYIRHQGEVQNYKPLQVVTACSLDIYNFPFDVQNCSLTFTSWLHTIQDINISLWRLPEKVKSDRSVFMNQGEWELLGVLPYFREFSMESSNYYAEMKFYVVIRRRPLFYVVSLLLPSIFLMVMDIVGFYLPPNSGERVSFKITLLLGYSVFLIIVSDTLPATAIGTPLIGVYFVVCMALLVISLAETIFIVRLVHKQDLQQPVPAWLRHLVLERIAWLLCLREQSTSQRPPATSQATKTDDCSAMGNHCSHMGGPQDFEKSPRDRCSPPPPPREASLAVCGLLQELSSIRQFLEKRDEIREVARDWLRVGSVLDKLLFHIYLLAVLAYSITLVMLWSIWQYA

[19] = Clearance in rat at 0.5 mg/kg, iv administered as single dose; format: ADME, organism-based; conditions: in vivo
How it was run: (§4)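 Single-dose rat PK: iv at 0.5 mg/kg and po at 2 mg/kg. n ≥ 2 animals per time point. Oral AUC normalized to dose; clearance, Vdss and half-life taken from the iv arm.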

P2X purinoceptor 2 = P2X purinoceptor 2 (Homo sapiens, UniProt Q9UBL9); experiment: Inhibition of P2X2R (unknown origin)
Chain of P2X purinoceptor 2 (Q9UBL9 whole entry): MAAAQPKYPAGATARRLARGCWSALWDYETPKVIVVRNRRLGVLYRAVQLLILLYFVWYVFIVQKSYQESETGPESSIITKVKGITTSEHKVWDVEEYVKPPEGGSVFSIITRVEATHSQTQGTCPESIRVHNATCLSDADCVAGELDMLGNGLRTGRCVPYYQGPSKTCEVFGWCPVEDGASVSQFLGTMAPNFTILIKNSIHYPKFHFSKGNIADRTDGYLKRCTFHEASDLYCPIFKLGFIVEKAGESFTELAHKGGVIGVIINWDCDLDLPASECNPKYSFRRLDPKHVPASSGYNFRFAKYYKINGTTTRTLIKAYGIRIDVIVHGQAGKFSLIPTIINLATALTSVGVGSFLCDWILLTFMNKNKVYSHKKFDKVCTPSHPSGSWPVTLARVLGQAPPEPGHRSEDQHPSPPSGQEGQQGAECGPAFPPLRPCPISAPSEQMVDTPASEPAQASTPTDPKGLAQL
How it was run: (§5)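 Selectivity at other P2X receptor subtypes, read as IC50 in a FLIPR Ca2+ flux assay.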

[20] = target: D(3) dopamine receptor (Homo sapiens) (UniProt P35462); experiment: Inhibition of human dopamine D3 receptor at 10 uM; how it was run: as §2
Chain of D(3) dopamine receptor (Homo sapiens) (P35462 whole entry): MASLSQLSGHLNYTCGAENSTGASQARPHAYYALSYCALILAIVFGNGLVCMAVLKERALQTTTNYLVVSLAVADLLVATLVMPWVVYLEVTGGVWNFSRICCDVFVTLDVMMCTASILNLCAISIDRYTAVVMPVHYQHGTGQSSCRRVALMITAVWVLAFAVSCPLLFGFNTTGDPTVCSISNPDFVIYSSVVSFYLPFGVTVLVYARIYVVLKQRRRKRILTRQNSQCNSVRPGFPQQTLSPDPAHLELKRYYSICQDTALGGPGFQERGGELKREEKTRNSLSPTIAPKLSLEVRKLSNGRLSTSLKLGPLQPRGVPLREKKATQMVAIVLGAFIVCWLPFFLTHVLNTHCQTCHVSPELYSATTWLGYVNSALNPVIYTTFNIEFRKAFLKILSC

[21] = target: Histamine H2 receptor (Homo sapiens) (UniProt P25021); experiment: Inhibition of human histamine H2 receptor at 10 uM; how it was run: as §2
Liver microsome = experiment: Drug metabolism in human liver microsomes assessed as GSH adduct UV peak area at 20 uM preincubated for 5 mins followed by NADPH addition measured after 60 mins by LC/MS/MS analysis relative to total area of GSH adduct, other metabolites, parent compound; format: ADME; conditions: 1 h, BLD = below limit of detection
Rattus norvegicus [22] = organism: Rattus norvegicus; experiment: Inhibition of rat bombesin receptor at 10 uM; how it was run: as §3
[23] = target: 5-hydroxytryptamine receptor 2C (Homo sapiens) (UniProt P28335); experiment: Inhibition of human 5-HT2C receptor at 10 uM by radioligand binding assay; how it was run: as §1
Plasma = experiment: Drug metabolism in cynomolgus monkey plasma assessed as hydrolysis of amide bond at 10 mg/kg; format: ADME, organism-based, Macaca fascicularis; conditions: in vivo
[24] = target: D(4) dopamine receptor (Homo sapiens) (UniProt P21917); experiment: Inhibition of human dopamine D4.4 receptor at 10 uM; how it was run: as §2
Chain of D(4) dopamine receptor (Homo sapiens) (P21917 whole entry): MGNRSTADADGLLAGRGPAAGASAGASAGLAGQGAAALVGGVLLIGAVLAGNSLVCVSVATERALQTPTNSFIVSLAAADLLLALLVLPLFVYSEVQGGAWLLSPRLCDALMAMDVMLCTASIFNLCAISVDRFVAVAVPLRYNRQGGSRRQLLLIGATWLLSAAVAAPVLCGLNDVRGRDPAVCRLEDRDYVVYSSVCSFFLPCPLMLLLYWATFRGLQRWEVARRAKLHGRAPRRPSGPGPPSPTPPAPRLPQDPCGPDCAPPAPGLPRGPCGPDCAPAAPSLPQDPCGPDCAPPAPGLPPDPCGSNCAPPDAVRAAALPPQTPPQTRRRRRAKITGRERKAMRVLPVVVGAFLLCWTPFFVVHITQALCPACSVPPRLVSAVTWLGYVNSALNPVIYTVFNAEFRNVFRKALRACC

[25] = target: 5-hydroxytryptamine receptor 6 (Homo sapiens) (UniProt P50406); experiment: Inhibition of human 5-HT6 receptor at 10 uM by radioligand binding assay; how it was run: as §1
[26] = Cmax in rat at 2 mg/kg, po administered as single dose; format: ADME, organism-based; set-up: dose 2 mg/kg, route oral; conditions: in vivo; how it was run: as §4
Rattus norvegicus [27] = organism: Rattus norvegicus; experiment: Inhibition of rat GABA-chloride channel receptor at 10 uM by radioligand binding assay; how it was run: as §2
[28] = target: Prostacyclin receptor (Homo sapiens) (UniProt P43119); experiment: Inhibition of human prostanoid IP1 receptor at 10 uM; format: functional; how it was run: as §2
P2X purinoceptor 5 = P2X purinoceptor 5 (Homo sapiens, UniProt Q93086); experiment: Inhibition of P2X5R (unknown origin); how it was run: as §5
Chain of P2X purinoceptor 5 (Q93086 whole entry): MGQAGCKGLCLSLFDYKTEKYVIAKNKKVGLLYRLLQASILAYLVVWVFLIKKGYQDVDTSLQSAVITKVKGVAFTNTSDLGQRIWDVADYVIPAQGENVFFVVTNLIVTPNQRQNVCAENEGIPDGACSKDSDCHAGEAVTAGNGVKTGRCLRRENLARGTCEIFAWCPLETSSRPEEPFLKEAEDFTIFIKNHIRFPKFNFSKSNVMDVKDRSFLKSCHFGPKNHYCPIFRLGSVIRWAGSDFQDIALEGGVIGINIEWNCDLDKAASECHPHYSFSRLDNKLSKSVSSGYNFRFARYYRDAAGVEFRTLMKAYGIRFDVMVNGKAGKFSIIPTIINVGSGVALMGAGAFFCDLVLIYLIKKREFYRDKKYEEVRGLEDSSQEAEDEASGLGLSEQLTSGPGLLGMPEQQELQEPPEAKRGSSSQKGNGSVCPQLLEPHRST

P2X purinoceptor 4 = P2X purinoceptor 4 (Homo sapiens, UniProt Q99571); experiment: Inhibition of P2X4R (unknown origin); how it was run: as §5

Chain of C-X-C chemokine receptor type 2 (Homo sapiens) (P25025 whole entry): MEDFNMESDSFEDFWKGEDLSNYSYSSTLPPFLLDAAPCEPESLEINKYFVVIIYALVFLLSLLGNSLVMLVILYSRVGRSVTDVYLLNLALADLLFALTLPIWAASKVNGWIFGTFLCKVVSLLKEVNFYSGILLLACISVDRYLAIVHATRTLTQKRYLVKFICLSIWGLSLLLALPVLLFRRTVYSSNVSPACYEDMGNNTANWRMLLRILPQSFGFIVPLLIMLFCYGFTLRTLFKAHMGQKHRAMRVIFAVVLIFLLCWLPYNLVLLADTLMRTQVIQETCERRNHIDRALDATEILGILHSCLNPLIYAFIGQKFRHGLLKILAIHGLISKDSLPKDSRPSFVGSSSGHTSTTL

inhibition [1]: < 30%
inhibition [2]: < 30%
IC50 (P2X purinoceptor 7 [3]): 0.06 µM
inhibition (Rattus norvegicus [4]): < 30%
inhibition [5]: < 30%
inhibition [6]: < 30%
inhibition (Rattus norvegicus [7]): < 30%
inhibition [8]: < 30%
inhibition [9]: < 30%
IC50 (P2X purinoceptor 7 [10]): > 10 µM
inhibition [11]: < 30%
Stability [12]: Stable
inhibition [13]: < 30%
inhibition [14]: < 30%
inhibition [15]: < 30%
inhibition [16]: < 30%
inhibition [17]: < 30%
inhibition [18]: < 30%
clearance [19]: 8.4 mL/min/kg
IC50 (P2X purinoceptor 2): > 10 µM
inhibition [20]: < 30%
inhibition [21]: < 30%
Drug metabolism (Liver microsome): BLD
inhibition (Rattus norvegicus [22]): < 30%
inhibition [23]: < 30%
Stability (Plasma): Stable
inhibition [24]: < 30%
inhibition [25]: < 30%
Cmax [26]: 330 ng/mL
inhibition (Rattus norvegicus [27]): < 30%
inhibition [28]: < 30%
IC50 (P2X purinoceptor 5): > 10 µM
IC50 (P2X purinoceptor 4): > 10 µM
SMILES: Cc1cc(Cl)c(OCCO)cc1NC(=O)C1=CNC(=O)C[C@H]1c1ccc(F)cc1
